Results as given in ChEMBL document CHEMBL5154669, “G-Quadruplex DNA as a Target in Pathogenic Bacteria: Efficacy of an Extended Naphthalene Diimide Ligand and Its Mode of Action” (J Med Chem, 2022).

Key:
DNA [1] = assay: Stabilization of Staphylococcus aureus in G Quadruplex DNA GGGGCTAATTGGGGCTGGTGG assessed as change in melting temperature at 10 uM incubated for 16 hrs by […]; assay type: nucleic-acid assay
Outline: (§1)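 Readout was CD melting, not FRET: 2.5 μM oligonucleotide in 10 mM lithium cacodylate pH 7.4 with KCl set per sequence (initial Tm 60-70 °C). Annealed 95 °C 5 min, cooled to room temperature over 4 h, then ligand 10 μM (4 equiv) equilibrated 16 h at 20 °C. Ellipticity at 260 nm tracked every 0.1 °C, 20-95 °C at 5 °C/min; Tm by van't Hoff two-state fit.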

DNA [2] = assay: Stabilization of Escherichia coli in G-quadruplex DNA GGG GGA GGA GGA CGG GGG assessed as melting temperature at 10 uM incubated for 16 hrs by […]; assay type: nucleic-acid assay; outline: as §1
[3] = Toxicity against Galleria mellonella assessed as survival at 5 to 128 mg/kg measured after 5 days; assay type: organism-based; conditions: in vivo, dose 5-128 mg/kg, time 5 day, read-out: Activity
Outline: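 For uninfected larvae, 20 per treatment, 10 µL was injected into the hemocoel through the last left proleg to give 8, 16, 32, 64 or 128 mg/kg. NaCl 0.9% served as the negative control. Larvae were held at 37 °C for 5 d, with mortality recorded daily.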

Staphylococcus aureus = assay: Antibacterial activity against Staphylococcus aureus LMG 8224 infected in Galleria mellonella assessed as survival at 5 to 10 mg/kg after 3 days; conditions: dose 5-10 mg/kg, time 3 day
DNA [4] = assay: Stabilization of Escherichia coli in G-quadruplex DNA GGG GGA GGA GGA CGG GGG assessed as change in melting temperature at 10 uM incubated for 16 hrs by FRET method; assay type: nucleic-acid assay; conditions: in the assay text read “by CD melting method” for “by FRET method”; outline: as §1
Enterococcus faecalis [5] = assay: Antimicrobial activity against Enterococcus faecalis V583 assessed as inhibition of bacterial growth in presence of D11 incubated for 20 hrs; conditions: V583, 20 h
[6] = tested on: Staphylococcus epidermidis; assay: Antibacterial activity against Staphylococcus epidermidis Tu3298 assessed as inhibition of bacterial growth incubated for 20 hrs by CLSI based broth microdilution method; assay type: functional
Outline: (§2)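 Broth microdilution in cation-adjusted Mueller-Hinton broth following CLSI guidelines. DMSO stocks were at 10 mM; compounds were twofold serially diluted over 128 to 2 μM. The inoculum was at 5 × 10⁵, prepared from colonies grown 20 h at 37 °C and adjusted to 0.5 McFarland. Plates ran 20 h at 37 °C with OD600 read-out. MIC was the lowest concentration inhibiting visible growth, in triplicate.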

Salmonella enterica [7] = assay: Bacteriostatic activity against Salmonella enterica LMG 07233 assessed as inhibition of bacterial growth; assay type: functional
Outline: (§3)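 A standard MIC plate (128–2 μM, cMHB, 20 h, 37 °C) was read at OD600. Each well then seeded at 10% a fresh compound-free cMHB plate, grown another 20 h at 37 °C and read at OD600. No growth at the same concentration in both plates counted as bactericidal. Growth above the MIC counted as bacteriostatic. Done in triplicate.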

Enterococcus faecalis [8] = assay: Bacteriostatic activity against Enterococcus faecalis V583 assessed as inhibition of bacterial growth; assay type: functional; outline: as §3
Enterococcus faecalis [9] = assay: Antibacterial activity against Enterococcus faecalis LMG 08222 assessed as inhibition of bacterial growth incubated for 20 hrs by CLSI based broth microdilution method; assay type: functional; outline: as §2
Bacillus cereus [10] = assay: Antibacterial activity against Bacillus cereus ATCC 14579 assessed as inhibition of bacterial growth incubated for 20 hrs by CLSI based broth microdilution method; assay type: functional; outline: as §2
Salmonella enterica [11] = assay: Antimicrobial activity against Salmonella enterica LMG 07233 assessed as inhibition of bacterial growth in presence of D11 incubated for 20 hrs; conditions: LMG 07233, 20 h
Klebsiella pneumoniae [12] = assay: Bactericidal activity against Klebsiella pneumoniae LMG 20218 assessed as inhibition of bacterial growth; assay type: functional; outline: as §3
DNA [13] = assay: Stabilization of Escherichia coli in G-quadruplex DNA GGG GCG GGG TGG GTT GG assessed as melting temperature at 10 uM incubated for 16 hrs by FRET method; assay type: nucleic-acid assay
Salmonella enterica [14] = assay: Antibacterial activity against Salmonella enterica LMG 07233 assessed as inhibition of bacterial growth incubated for 20 hrs by CLSI based broth microdilution method; assay type: functional; outline: as §2
Enterococcus faecium [15] = assay: Antibacterial activity against Enterococcus faecium LMG 16003 assessed as inhibition of bacterial growth incubated for 20 hrs by CLSI based broth microdilution method; assay type: functional; outline: as §2
Enterococcus faecalis [16] = assay: Antibacterial activity against Enterococcus faecalis V583 assessed as inhibition of bacterial growth incubated for 20 hrs by CLSI based broth microdilution method; assay type: functional; outline: as §2
Bacillus cereus [17] = assay: Antibacterial activity against Bacillus cereus ATCC 10987; assay type: functional, organism-based; conditions: DDE = dose-dependent effect
Outline: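 Cultures were inoculated at 2% and grown at 37 °C, with OD600 read every 5 min for 8 h. NDI-10 was added at exponential-phase onset (~3 h). Concentrations were 32, 16, 8 and 4 μM for E. coli, and 16, 8, 4 and […] μM for the Gram-positive strains.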

Pseudomonas aeruginosa [18] = assay: Bactericidal activity against Pseudomonas aeruginosa LMG 6395 assessed as inhibition of bacterial growth; assay type: functional; outline: as §3
Acinetobacter baumannii [19] = assay: Antimicrobial activity against Acinetobacter baumannii LMG 01041 assessed as inhibition of bacterial growth in presence of D11 incubated for 20 hrs; conditions: LMG 01041, 20 h
Acinetobacter baumannii [20] = assay: Antibacterial activity against Acinetobacter baumannii LMG 01041 assessed as inhibition of bacterial growth incubated for 20 hrs by CLSI based broth microdilution method; assay type: functional; outline: as §2
DNA [21] = assay: Stabilization of Escherichia coli in G-quadruplex DNA GGT GGG GAG GGG TAA GGG G assessed as melting temperature at 10 uM incubated for 16 hrs by […]; assay type: nucleic-acid assay; outline: as §1
Klebsiella pneumoniae [22] = assay: Antimicrobial activity against Klebsiella pneumoniae LMG 20218 assessed as inhibition of bacterial growth in presence of D11 incubated for 20 hrs; conditions: LMG 20218, 20 h
Bacillus cereus [23] = assay: Bacteriostatic activity against Bacillus cereus ATCC 10987 assessed as inhibition of bacterial growth; assay type: functional; outline: as §3
Enterobacter cloacae [24] = assay: Antimicrobial activity against Enterobacter cloacae LMG 02783 assessed as inhibition of bacterial growth in presence of D11 incubated for 20 hrs; conditions: LMG 02783, 20 h
Enterobacter cloacae [25] = assay: Antibacterial activity against Enterobacter cloacae LMG 02783 assessed as inhibition of bacterial growth incubated for 20 hrs by CLSI based broth microdilution method; assay type: functional; outline: as §2
Enterococcus faecium [26] = assay: Antibacterial activity against Enterococcus faecium LMG 11423 assessed as inhibition of bacterial growth incubated for 20 hrs by CLSI based broth microdilution method; conditions: LMG 11423, 20 h
Pseudomonas aeruginosa [27] = assay: Antibacterial activity against Pseudomonas aeruginosa LMG 6395 assessed as inhibition of bacterial growth incubated for 20 hrs by CLSI based broth microdilution method; assay type: functional; outline: as §2

CN(C)CCCn1c(=O)c2ccc3c(=O)n(CCCN(C)C)c(=O)c4c5[nH]c6ccccc6[nH]c5c(c1=O)c2c34.O=C(O)C(F)(F)F.O=C(O)C(F)(F)F
ΔTm (DNA [1]): 27.3 °C | Tm (DNA [2]): > 95 °C | survival at 120 h [3]: 65% | Activity (Staphylococcus aureus): 70% | ΔTm (DNA [4]): > 24.8 °C | MIC (Enterococcus faecalis [5]): 4 µM | MIC [6]: 16 µM | MIC (Salmonella enterica [7]): 128 µM | MIC (Enterococcus faecalis [8]): 64 µM | MIC (Enterococcus faecalis [9]): 8 µM | MIC (Bacillus cereus [10]): 8 µM | MIC (Salmonella enterica [11]): < 0.5 µM | MIC (Klebsiella pneumoniae [12]): > 128 µM | Tm (DNA [13]): 82.5 °C | MIC (Salmonella enterica [14]): 64 µM | MIC (Enterococcus faecium [15]): 4 µM | MIC (Enterococcus faecalis [16]): 4 µM | Activity (Bacillus cereus [17]): Dde | MIC (Pseudomonas aeruginosa [18]): 128 µM | MIC (Acinetobacter baumannii [19]): 8 µM | MIC (Acinetobacter baumannii [20]): 64 µM | Tm (DNA [21]): 91 °C | MIC (Klebsiella pneumoniae [22]): 16 µM | MIC (Bacillus cereus [23]): 64 µM | MIC (Enterobacter cloacae [24]): 8 µM | MIC (Enterobacter cloacae [25]): 8 µM | MIC (Enterococcus faecium [26]): 4 µM | MIC (Pseudomonas aeruginosa [27]): 128 µM
